From PubChem BioAssay
NadD block: inhibitors of S. aureus NadD, primary screen, biochemical, colorimetric, uHTS. Nicotinate-nucleotide adenylyltransferase NadD (Staphylococcus aureus N315). purified NadD enzyme, colorimetric absorbance read-out. AID 602399, 2012. inhibition, % at 20 µM. actives 0.78% (n = 360,000); in the data active = inhibition above about 26%
ASAP1 GAP inh: inhibitors of human ASAP1 ArfGAP activity, primary screen, biochemical, fluorescence polarization. Arf-GAP with SH3 domain, ANK repeat and PH domain-containing protein 1 (Homo sapiens), …. ASAP1-stimulated ARF1 GTP hydrolysis, GDP FP detection. inhibition, % at 16.5 µM. actives 0.19% (n = 360,000); in the data active = inhibition above about 25%;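 also: 0% = vehicle with enzyme and substrate and 100% = no enzyme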
Target sequence (Q9ULH1 325-724 limits assumed): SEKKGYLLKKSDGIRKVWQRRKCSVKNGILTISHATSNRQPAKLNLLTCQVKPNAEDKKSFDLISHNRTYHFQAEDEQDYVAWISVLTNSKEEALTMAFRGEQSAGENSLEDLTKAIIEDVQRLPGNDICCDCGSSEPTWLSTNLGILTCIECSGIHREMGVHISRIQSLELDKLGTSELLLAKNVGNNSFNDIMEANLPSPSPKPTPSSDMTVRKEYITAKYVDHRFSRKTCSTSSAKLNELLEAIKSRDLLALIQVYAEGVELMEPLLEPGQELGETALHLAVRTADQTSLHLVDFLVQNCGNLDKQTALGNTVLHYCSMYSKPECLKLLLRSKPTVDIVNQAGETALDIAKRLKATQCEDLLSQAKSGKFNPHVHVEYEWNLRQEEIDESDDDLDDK
rCAG RNA binder: binders of r(CAG) RNA repeats, primary screen, biochemical, fluorescence; inhibition, % at 3 µM; actives 1.3% (n = 370,000); r(CAG) RNA repeat, TO-PRO-1 dye displacement fluorescence; AID 651821, 2012;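 active = inhibition above the plate cutoff, the mean of all test compounds on that plate plus 3 SD, cut at about 35% in these data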;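 also: 0% = DMSO alone and 100% = 100 µM mitoxantrone as full dye displacement; higher means more dye released from RNA so lower well fluorescence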
ARFGAP1 inh: inhibitors of rat ARFGAP1 GAP activity, primary screen, biochemical, fluorescence polarization, GDP tracer; actives 0.26% (n = 360,000); Arfgap1-stimulated ARF1 GTP hydrolysis, GDP FP detection; inhibition, % at 16.5 µM; ADP-ribosylation factor GTPase-activating protein 1 (Rattus norvegicus), Q62848;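 active = inhibition above a per-plate limit, mean inhibition of low control wells plus 3 SD, cut at about 25% in these data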;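 also: 0% = DMSO wells with enzyme and 100% = wells lacking Arfgap1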
Target sequence (Q62848 1-136 limits assumed): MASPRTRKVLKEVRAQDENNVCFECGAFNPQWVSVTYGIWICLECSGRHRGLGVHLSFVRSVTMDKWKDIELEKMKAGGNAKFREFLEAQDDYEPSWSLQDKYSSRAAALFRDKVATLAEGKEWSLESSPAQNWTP
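Assay system: Rat Arfgap1 GAP domain (His6, aa 1-136), purified enzyme | Buffer or medium: HEPES 25 mM pH 7.5, NaCl 150 mM, MgCl2, DTT | Schedule: GTP hydrolysis reaction 2 h at 25 °C | Signal: FP of antibody-bound GDP Alexa 633 tracer, ex 620/em 688 nm | Measure: Percent inhibition of Arfgap1-stimulated GTP hydrolysis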
Active calls of the source: *; · = no result shown. Compounds with a hit are over-represented: about 2.2% of the library has one in this group of screens.

SMILES	NadD block	ASAP1 GAP inh	rCAG RNA binder	ARFGAP1 inh
COc1ccc(CN2CCN(Cc3ccccc3F)CC2)cc1OC	-4.4	10.9	-2.1	-10.7
O=C(Nc1ccc(F)cc1F)C1CCCN1S(=O)(=O)c1cccnc1 (centres undefined)	·	·	2.1	·
Cc1ccc(-n2cccc2/C=C2\C(=N)N3N=C(c4ccco4)SC3=NC2=O)cc1	47.0*	5.3	26.0	-10.7
COc1ccc(C2C(C(=O)Nc3ccc(C)c(C)c3)CCC(=O)N2c2ccc(OC)cc2)cc1 (centres undefined)	·	·	1.4	·
Cc1ccc(-n2c(SCC(=O)NC3CCS(=O)(=O)C3)nc3ccccc3c2=O)cc1C (centres undefined)	-1.9	-6.2	-3.7	-4.3
Cc1ccc(-c2nnc(SCC(=O)Nc3ccc(Oc4ccccc4)cc3)n2-c2ccc(Cl)cc2)cc1	·	·	7.7	·
c1csc(-c2nc3c4ccccc4c4ccccc4c3[nH]2)c1	24.9	16.8	59.8*	18.9
COc1cc(/C=C(/C#N)c2nc3ccccc3[nH]2)ccc1OCc1ccc(C(=O)O)o1	15.8	0.9	40.0*	5.7
CC(/C=C(\NC(=O)c1ccccc1)C(=O)N=Nc1c(O)[nH]c2ccc(C)cc12)=C\c1ccccc1	38.6*	7.9	10.8	4.0
Cc1cc(N=Nc2ccccc2C(=O)O)c(C)c(C)c1O	0.6	0.8	49.7*	10.5
Cc1cc(C(=O)COC(=O)c2cc(O)c3ccccc3c2O)c(C)n1CC1CCCO1 (centres undefined)	35.9*	·	·	·
Cc1ccc(S(=O)(=O)c2c(N)n(/N=C/c3ccco3)c3nc4ccccc4nc23)cc1C	53.8*	10.8	16.2	12.9
COC(=O)CSc1nc(N)c2c3c(sc2n1)C(c1ccccc1)SC(c1ccccc1)C3 (centres undefined)	49.7*	·	·	·
O=C(c1ccc(F)cc1F)N1CCC(Oc2cccnc2)CC1	·	·	0.1	·
Nc1ccc(S(=O)(=O)c2cc(O)c3ccccc3c2O)cc1	20.8	9.4	57.1*	-5.3
Cc1c2ccncc2cc2c1[nH]c1ccccc12	0.3	-12.0	11.4	2.5
COc1ccc(/C=C/C(=O)NC(=S)Nc2cc([N+](=O)[O-])ccc2O)cc1OC	5.9	-6.4	52.1*	-31.2
CCC1CCCCN1S(=O)(=O)c1ccc(C(=O)Nc2nnc(-c3ccccc3Cl)o2)cc1 (centres undefined)	42.5*	·	·	·
Cc1cc(O)c(C(C)C)cc1N=Nc1ccccc1C(=O)O	-3.0	-0.8	20.1	-6.8
c1ccc(-[n+]2nc(Nc3cccc4ccccc34)sc2-c2c3ccccc3cc3ccccc23)cc1	41.9*	·	·	·
NC(=S)n1[nH]c(-c2ccc([N+](=O)[O-])cc2)c(N=Nc2cccc([N+](=O)[O-])c2)c1=O	77.1*	10.5	21.3	-3.2
COc1ccc(Cc2nnc(N=Nc3c(O)[nH]c4ccc(Br)cc34)[nH]c2=O)cc1	37.6*	-8.8	14.1	-3.8
COc1ccc([C@@H]2CC=C(C(=O)O)CN2S(=O)(=O)c2ccc(Cl)cc2)cc1	-2.6	4.8	16.2	5.2
CCOc1ccc2oc(C(=O)NNC(=O)c3ccccc3O)c(C)c2c1	2.6	-8.1	29.8	-0.5
CCCCc1cc(=O)oc2cc(C)cc(OCC(=O)NC(Cc3ccc(Cl)cc3)C(=O)O)c12 (centres undefined)	3.3	-1.4	40.0*	-3.1
SMILES	NadD block	ASAP1 GAP inh	rCAG RNA binder	ARFGAP1 inh
CC(=O)Nc1ccc(S(=O)(=O)Nc2ccc(Nc3ccccc3)cc2)cc1	-3.1	9.5	14.7	13.4
Nc1c(C(=O)NC2CC2)sc2nc3c(c(-c4ccco4)c12)CC/C3=C/c1ccco1	93.3*	·	·	·
CCn1c(SCC(=O)c2ccc(-c3ccccc3)cc2)nnc1-c1ccccc1OC	·	·	4.7	·
N#Cc1c(C(F)(F)F)cc(-c2ccccc2Cl)[nH]c1=O	-0.7	4.8	37.0*	9.1
Cc1ccc(S(=O)c2ccc([N+](=O)[O-])c3nonc23)cc1 (centres undefined)	10.1	-14.6	63.4*	-8.8
Cc1ccc(-c2nn(-c3ccccc3)cc2/C=C2\SC(=S)N(CC(=O)O)C2=O)cc1	40.8*	6.7	17.7	-7.1
CC1=C(C#N)C(=O)NC(=O)/C1=C\c1ccc(-c2cc(C)c(C)cc2[N+](=O)[O-])o1	14.2	0.6	55.3*	-8.1
CCc1nnc(NC(=O)c2ccc(OC)cc2)s1	-5.8	-10.5	-3.9	-1.9
CC1(C(=O)NS(=O)(=O)c2cccc(OC(F)F)c2)CCN1C(=O)C/C=C/c1ccccc1 (centres undefined)	-0.8	-1.4	21.1	5.1
Cc1ccc(S(=O)(=O)/N=C2/C=C(Sc3ncn[nH]3)C(=O)c3ccccc32)cc1	50.1*	·	·	·
CCCCN(CCCC)c1nc2ccccc2nc1NS(=O)(=O)c1ccc(NC(C)=O)cc1	0.8	3.1	3.9	-9.1
CCCc1nc2ccccc2c(C(=O)OCC(=O)Nc2cccc(S(=O)(=O)N3CCOCC3)c2)c1CC	1.4	4.8	11.9	28.1*
COC(=O)[C@@]12C[C@@H](CC(=O)NCC34CC5CC(CC(C5)C3)C4)C(=O)N(CCc3ccc(OC)c(OC)c3)C1=CCC(C)(C)C2	·	5.8	8.1	1.2
O=c1[nH][nH]c2cc(=O)n(-c3ccc(Cl)cc3)nc12	4.1	-12.7	43.4*	-8.0
COc1cccc(/C=C2/NC(=O)N(CC(=O)Nc3ccc(C)cc3)C2=O)c1OCc1cccc(C(=O)O)c1	-6.0	-14.3	22.9	0.7
Nc1c(S(=O)(=O)c2cccs2)c2nc3ccccc3nc2n1/N=C/c1cccc(O)c1	45.3*	12.9	12.4	12.6
O=C(O)COCC(=O)Nc1ccc(OCCc2ccccc2)cc1	5.4	5.2	3.9	1.6
O=C(N[C@H](C(=O)N1CCC[C@H]1C(=O)NC1CCCC1)c1ccccc1)c1ccc(Cl)c(Cl)c1	·	3.6	-0.8	11.0
Cc1ccc(NC2CNC(=O)NC2=O)cc1C (centres undefined)	4.2	9.2	2.5	4.9
COc1ccc(OC)c(CN2C(=O)CN(S(C)(=O)=O)CC2(C)c2nnnn2C2CCCC2)c1 (centres undefined)	·	·	5.3	·
CCc1ccc(CNC(=O)C(=O)NCC2CCCO2)cc1 (centres undefined)	-1.8	1.6	-3.2	0.2
NC(=S)n1[nH]c(-c2ccc([N+](=O)[O-])cc2)c(N=Nc2ccccc2[N+](=O)[O-])c1=O	64.5*	-0.1	4.2	0.8
CC(C)Oc1ccc(C(=O)NC(=S)Nc2ccc(Cl)c(C(=O)O)c2)cc1	-8.7	-0.9	3.4	13.8
CCN=C1S/C(=C/c2ccc(-c3ccc(Cl)cc3C(=O)O)o2)C(=O)N1CC	7.9	6.7	55.4*	4.9
CCOC(=O)[C@]12CCCC=C1N(CCCOC)C(=O)[C@@H]2CC(=O)N1CCCCC1	·	·	2.2	·
CC(C)CS(=O)(=O)C1=NSC2=NC(=O)/C(=C\c3ccc(OC(=O)c4ccco4)cc3)C(=N)N21	24.9	13.7	24.2	-1.9
